High-throughput results: PubChem, several laboratories
Hits are enriched below; roughly 9.2% of the tested compounds scored in any of these assays.
H69AR growth 86K: blocks growth of human H69AR lung tumor cells. H69AR lung tumor viability, ATP luminescence, 72 h; active compounds read low. viability, % at 10 µM. hit rate 6% among 85,000;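 active = viability at or below 40%; inactive = viability above 40%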;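 also: multidrug resistant small cell line overexpressing MRP-1 efflux transporter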
HUVEC prolif 384: blocks proliferation of human endothelial cells. HUVEC proliferation, CellTiter-Glo luminescence, 72 h; active compounds read low. viability, % at 10 µM (by protocol). hit rate 1.1% among 86,000;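 active = viability at or below 30%; inactive = viability above 30%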
ERa coact inh: ER-alpha (human) coactivator binding inhibition; P03372; hit rate 1.7% among 86,000; inhibition, % at 25.6 µM; TR-FRET ER-alpha LBD / SRC-1 peptide, estradiol-bound; in the data active = inhibition above about 50%
Fibroblast inh: blocks proliferation of human lung fibroblasts. LL 47 human lung fibroblast viability, ATP luminescence; active compounds read low. viability, % at 10 µM. hit rate 1.1% among 85,000;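 active = viability at or below 50% in the single dose screen; inactive = viability above 50%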;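 also: compound exposure lasted 72 h before the ATP readout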
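Assay system: human lung fibroblast line LL 47, low passage. Input: 1,150 fibroblasts seeded per well. Times: overnight cell rest, 72 h compound treatment at 37 °C. Evaluation: % viability of median cell-only signal. Technique: luminescent ATP detection, CellTiter-Glo. Control set: cell-only wells, no compound.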
ERb coact inh: blocks coactivator binding to human estrogen receptor beta; TR-FRET ER-beta LBD / SRC1-Cy5 peptide binding; receptor agonist-loaded with 1 µM estradiol; inhibition, % at 25.6 µM; hit rate 1.3% among 86,000; AID 633;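 active = compounds whose percent inhibition of the receptor-coactivator binding signal exceeds about 50% in the single-dose screen, limit read from the data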
Target sequence (Q92731 whole entry, looked up, the tested form may be a part): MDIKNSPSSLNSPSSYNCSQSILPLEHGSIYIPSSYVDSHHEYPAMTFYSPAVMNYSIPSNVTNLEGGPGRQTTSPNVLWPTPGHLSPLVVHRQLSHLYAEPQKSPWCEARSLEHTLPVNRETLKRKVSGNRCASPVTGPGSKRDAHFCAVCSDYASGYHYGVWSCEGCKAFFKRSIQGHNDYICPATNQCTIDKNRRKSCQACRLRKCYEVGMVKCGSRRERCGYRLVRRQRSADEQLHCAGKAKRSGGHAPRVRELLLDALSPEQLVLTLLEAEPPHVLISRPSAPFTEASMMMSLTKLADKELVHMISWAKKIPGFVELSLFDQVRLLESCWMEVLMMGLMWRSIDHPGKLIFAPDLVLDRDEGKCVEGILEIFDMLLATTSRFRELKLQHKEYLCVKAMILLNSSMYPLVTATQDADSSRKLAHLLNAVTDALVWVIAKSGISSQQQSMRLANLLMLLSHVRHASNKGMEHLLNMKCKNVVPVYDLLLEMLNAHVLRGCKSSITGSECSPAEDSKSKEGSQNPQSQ
ERa coact pot: ER-alpha (human) coactivator binding potentiation; coactivator binding (% of control), % at 25.6 µM; TR-FRET ERalpha-LBD/SRC-Cy5 coactivator binding, 2 h; 100 = basal binding, no effect; hit rate 1.3% among 86,000; in the data active = activity above about 200%;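 also: binding measured in presence of low estradiol as agonist stimulus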
Large screens that a line does not name were inactive; [ ] = dose if it differs, or a comment.

COc1cccc(NC(=O)CCN2CCN(C)CC2)c1	none
CCC(=O)NCCc1nc2ccccc2n1Cc1ccc(C)cc1	none
Cc1cc(NC(=O)Cn2nc(-c3ccccc3F)ccc2=O)ccc1-n1cnnn1	none
CCOc1ccc(-c2cc(CCCC(=O)NCCc3ccccc3)no2)cc1	none
Cc1ccc(C(C#N)c2ccc(C(=O)c3ccc(F)cc3)cc2)cc1 (configuration not stated)	HUVEC prolif 384 17
O=C1C=C(Nc2cccc(O)c2)CC(c2ccco2)C1 (configuration not stated)	none
COc1cccc(-c2nn(C)c3sc(C(=O)NCc4ccc(C)o4)cc23)c1	none
Cc1ccc2[nH]c(=O)c(CN(Cc3ccc4c(c3)OCO4)Cc3nnnn3C3CCCC3)cc2c1	H69AR growth 86K 11
O=C(NCc1ccco1)c1cc2c(s1)CSC2	ERa coact inh 71, ERb coact inh 65
CC(C)n1c(SCC(=O)c2ccc3c(c2)OCCO3)nc2c1c(=O)n(C)c(=O)n2C	none
COC(=O)c1ccc2c(=O)n(CCN3CCOCC3)c(=S)[nH]c2c1	none
CCOC(=O)N1CCN(C(=O)C2CCN(Cc3nc(-c4ccccc4C)oc3C)CC2)CC1	none
Oc1ccc(Cl)cc1-c1cc(-c2ccccc2Cl)[nH]n1	H69AR growth 86K 31
CCOC(=O)c1ccccc1NC(=O)c1ccccc1N(C)S(C)(=O)=O	none
CCN(CC)C(=O)CSc1ncnc2c(-c3cccs3)nsc12	ERa coact inh 51[fluorescence artefact?], ERb coact inh 51[fluorescence artefact?]
CCOc1ccc2[nH]c(=O)c(CN(Cc3ccc(F)cc3)C(=O)N3CCCC3)cc2c1	ERa coact pot 331.0[fluorescence artefact?]
O=C1OC(C(=O)O)Cc2ccccc21 (configuration not stated)	none
CC1(C)CC(=O)C2=C(C1)Nc1nc(SCCN3CCOCC3)[nH]c(=O)c1C2c1cccs1 (configuration not stated)	none
COc1cc(NCCCCCCCN)c2ncccc2c1	HUVEC prolif 384 3.1, ERa coact inh 78[fluorescence artefact?], Fibroblast inh 23
O=C(CCSc1ccc(Cl)cc1)N1CCN(c2ncccn2)CC1	Fibroblast inh 44.8
CNC(=O)NC(=O)CSc1ccc(NC(C)=O)cc1	none
Cc1ccc(CNCc2cc3c(C(C)(C)C)nn(-c4ccccc4)c3[nH]c2=O)cc1	H69AR growth 86K 1.9
Cn1c(C(=O)NCCN2CCc3ccccc3C2)cc2c(=O)n(C)c3ccccc3c21	H69AR growth 86K 15.1
CCn1nnc(-c2ccccc2NS(=O)(=O)c2ccc(C(=O)OC)cc2)n1	H69AR growth 86K 17
CCN(CC)S(=O)(=O)c1ccc(NC(=O)Cn2c(=O)oc3ccccc32)cc1	none
Cc1ccc(Cn2nc(C)c(NC(=O)c3cc(-c4ccc5c(c4)OCO5)on3)c2C)cc1	H69AR growth 86K 7.4
CC(C)c1ccc(-c2nc(N3CCCCCC3)nc3n[nH]c(N)c23)cc1	none
CCOc1ccc(S(=O)(=O)N2CCN(C(=O)c3sccc3C)CC2)cc1	none
COc1ccc2[nH]c(=O)c(CN(CC3CCCO3)C(=O)Nc3ccccc3OC)cc2c1 (configuration not stated)	H69AR growth 86K 20.4
Cc1cc2c(cc1C)-c1nnnn1C(C)(C)C2	none
Cc1ccc(C)c(C(=O)Nc2c(C(N)=O)oc3ccccc23)c1	ERb coact inh 90.2[fluorescence artefact?]
COc1ccccc1CNC(=O)C[n+]1ccccc1	none
CC(Oc1ccc(Cl)cc1Cl)C(=O)Nc1ccncc1 (configuration not stated)	H69AR growth 86K 34
Nc1ccc(-c2nc3c(Cl)c(N)ccc3[nH]2)cc1	H69AR growth 86K 21, ERb coact inh 53[fluorescence artefact?]
N#Cc1c(N)nc(SCc2ccncc2)c(C#N)c1-c1cccs1	ERa coact pot 267[fluorescence artefact?]
CC(C)C1C(c2ccccc2)N(C)C(c2ccccc2)CC1(O)c1ccccc1 (configuration not stated)	H69AR growth 86K 20
Cn1c(SCC(=O)OCC(=O)c2ccccc2)nnc1-c1cccs1	none
C/C(N)=C(/C#N)C(=O)CSc1ncnc2ccccc12	none
O=S(=O)(CCSc1nc2ccccc2s1)c1nc2ccccc2s1	H69AR growth 86K 1.5, HUVEC prolif 384 14, Fibroblast inh 35
FC(F)(F)c1cc(-c2ccccc2)nc(NC2CCCC2)n1	none
CCOc1ccc2[nH]c(=O)c(CN(Cc3ccc(F)cc3)C(=O)c3ccco3)cc2c1	H69AR growth 86K 15.9
Cc1nn2c(-c3ccccc3)nnc2c2ccccc12	H69AR growth 86K 39
CCOCCCNc1nc2c([nH]1)c(=O)n(C)c(=O)n2C	none
COc1ccc(C2CC(c3c(O)cc(C)oc3=O)=NCCS2)c(OC)c1 (configuration not stated)	H69AR growth 86K 24, Fibroblast inh 48
CCOc1ccc2[nH]c(=O)c(CN(Cc3ccco3)C(=O)c3ccc(Br)cc3)cc2c1	H69AR growth 86K 19.0
CN(c1ccccc1)S(=O)(=O)c1ccc(C(=O)Nc2nnc(-c3ccc(F)cc3)o2)cc1	H69AR growth 86K 34, HUVEC prolif 384 2.0
CC(Sc1ncnc2ccccc12)C(=O)Nc1ccc2c(c1)OCO2 (configuration not stated)	none
COC(=O)CNc1c(-c2ccccc2)nc2ccc(Br)cn12	none (no result: H69AR growth 86K, HUVEC prolif 384, Fibroblast inh)
O=C(Nc1nc(=O)c2ccccc2s1)c1ccc(F)cc1	ERb coact inh 52.3[fluorescence artefact?]
CC1CCCCN1C(=O)CSc1nnc(-c2cccnc2)n1C1CCCCC1 (configuration not stated)	none
COc1ccc(N2CCN(C(=O)c3ccc(OCc4c(C)noc4C)c(OC)c3)CC2)cc1	none
COC(=O)C1=C(C)NC(=O)/C1=C\c1cc(C)n(-c2cccc(C)c2)c1C	none
CCOc1ccc(S(=O)(=O)Nc2cc(Cl)ccc2O)cc1	H69AR growth 86K 17
CCOc1ccc2[nH]c(=O)c(CN(Cc3ccccc3OC)C(=O)c3ccccc3)cc2c1	H69AR growth 86K 27.0
CCC(C)NC(=O)CSc1nnc(-c2cc(-c3cccs3)nc3ccccc23)o1 (configuration not stated)	none
CN(CC(=O)NC(=O)NCc1ccco1)Cc1nc2ccccc2c(=O)[nH]1	ERa coact inh 60.8
O=C(Nc1cccc(Cl)c1)Nc1cccc(Cl)c1	none
CC1Cc2ccccc2N1C(=O)CSc1nc2cc3c(cc2cc1C#N)OCO3 (configuration not stated)	ERa coact pot 298[fluorescence artefact?]
COc1ccc(Cn2nnnc2C(c2ccccc2OC)N2CCC(C(N)=O)CC2)cc1 (configuration not stated)	ERb coact inh 64 (no result: Fibroblast inh)
COc1cc(S(=O)(=O)NC(C)C)ccc1Cl	ERa coact inh 65[fluorescence artefact?]
Cc1nc2sc3c(c2c2nc(-c4ccco4)nn12)CCCC3	H69AR growth 86K 9.1
COc1nc(Nc2ccc(-c3nc4ccccc4o3)cc2)nc(N2CCOCC2)n1	ERa coact inh 62[fluorescence artefact?]
